This note sets out measurements from publication PMC8359148 (ACS Omega, 2021).

“Also recorded” adds a separate entry of the source.

Series [1] has as its system wild-type P. falciparum 3D7 cells. Kind of series: dose–response assay against 3D7 cells. The series is classed as cell-based. The conditions noted are these: Plasmodium falciparum, 3D7, read-out: EC50 3D7. The method, boiled down: (§1)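 Dose–response EC50 values, each from three or more independent experiments. Dd2 and 3D7 runs use chloroquine as comparator. The selectivity index is calculated as HepG2 EC50 divided by Dd2 EC50.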

Series [2] deals with tightly synchronized P. falciparum Dd2 cells. Kind of series: developmental stage-specific action. The series is classed as cell-based, Plasmodium falciparum. The gist of the method: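 Tightly synchronized Dd2 cultures are treated with 1.25 μM test compound at 6, 18, 30 or 42 HPI, with 0.1% DMSO-treated infected RBCs as negative control and DHA and atovaquone as positive controls. Every 12 h, Giemsa-stained smears are read. Flow cytometry samples are fixed in 4% paraformaldehyde/0.0075% glutaraldehyde, permeabilized with 0.25% Triton X-100, RNase-treated (50 μg/mL) and YOYO-1 stained; parasitemia is taken by flow cytometry.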

A short description of a further series: chemical stability. It is filed as physicochemical.
The subject of series [3] is HepG2 (liver hepatocellular carcinoma) cells. Put plainly: HepG2. It is filed as cell-based, human. The conditions noted are these: for selectivity index (SI): HepG2 EC50/EC50 Dd2 cells; for EC50: Homo sapiens, HepG2, read-out: EC50 HepG2. The gist of the method: as §1
The subject of series [4] is P. falciparum Dd2 cultures. Kind of series: kinetic kill experiments. The conditions noted are these: for EC50: Plasmodium falciparum, DD2, read-out: 5 × EC50. It is filed as cell-based, Plasmodium falciparum. The method, boiled down:
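Asynchronous Dd2 cultures are exposed to test compound for 6, 12, 24 or 48 h at 0.15% DMSO, then washed three times in RPMI and resuspended in culture medium. Parasite growth is monitored daily for 96 h. DHA (50 nM) and atovaquone (6.6 nM) serve as controls.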

A further series is described as follows: solubility. The series is classed as physicochemical. The method, boiled down: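 DMSO solubility is tested up to 100 mM, the highest concentration tested. For aqueous solubility, PBS is slowly titrated into 10 mM DMSO stock to give 100 μM, the highest concentration tested. Clarity is checked visually against a PBS standard at room temperature over 24 h.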

Series [5] has as its system chloroquine-resistant P. falciparum Dd2 parasites. Put plainly: SYBR Green I dose–response assay against Dd2 parasites. It is filed as cell-based. The conditions noted are these: Plasmodium falciparum, DD2, read-out: EC50 Dd2, chloroquine-resistant P. falciparum Dd2, three or more independent experiments. The method, boiled down:
as §1

As a reminder, the EC50 is the concentration needed to bring the measured effect to its halfway point. Usually solubility stands for how much of the substance goes into solution per volume. As for `CC[C@@]12C=C(C(=O)OC)n3c(c(c4ccccc43)CCN(C(=O)c3ccccn3)CCC1)[C@@H]2c1ccc(O)cc1` [Compound 30, methyl (11S,19S)-11-ethyl-19-(4-hydroxyphenyl)-15-(pyridine-2-carbonyl)-8,15-diazatetracyclo[9.6.2.0^2,7.0^8,18]nonadeca-1(18),2(7),3,5,9-pentaene-9-carboxylate], the EC50 in series [1] was 1190 ± 250 nM; in series [3], above 25 µM; in series [5], 250 ± 4 nM. Besides, the “parasitemia (flow cytometry)” value in series [2] (Dd2 cells treated at 6, 18 and 30 HPI, 5 x EC50) is “remarkable decrease in parasitemia”. Besides, in series [2] (Dd2 cells treated at 42 HPI, 5 x EC50), the “effect on maturation when treated at 42 HPI” value is “did not inhibit maturation”. The stage-specific activity entry in series [2] (synchronized Dd2, 5 x EC50 (1.25 μM), treated at 6, 18, 30 and 42 HPI) is listed as “prevents exit on the parasite from the schizont stage; also recorded: arrested at the late schizont stage; also recorded: do not advance beyond the late schizont stage; also recorded: act specifically on the trophozoite/schizont stage”. The “chemical stability in acidified PBS” value in “chemical stability” (100 μM, PBS pH 2.0 (1.95), 24 h room temperature then 24 h 37 °C, TLC and NMR) is reported as “no compound breakdown; also recorded: no degradation”. In the series “chemical stability” (100 μM, PBS pH 7.4, 24 h room temperature then 24 h 37 °C, TLC and NMR), the “chemical stability in PBS pH 7.4” value is listed as “no compound breakdown; also recorded: no degradation”. Further, the “chemical stability during NMR experiments” value in “chemical stability” (100 °C for multiple hours) is “without showing compound breakdown”. Besides, the “selectivity index (SI)” value in series [3] is on record as above 100. In addition, the “effect after 24 h treatment” value in series [4] (5× EC50, 24 h treatment, based on the 96 h time point) is “reduces parasitemia”. For the same compound, the “effect after 48 h treatment” value in series [4] (5× EC50, 48 h treatment) is recorded as “more dramatic parasitocidal effect”. This compound also displayed a kill rate in series [4] (Dd2 cultures, 5 × EC50, treatment time required to kill) above 24 h. In the series “solubility” (PBS buffer, aqueous buffer, kinetic from dmso stock), this compound gave a solubility at 24 h of at least 100 µM. For the same compound, the solubility in “solubility” (biological grade DMSO, organic solvent or mixture) was at least 100 mM.

Turning to `CC[C@@]12C=C(C(=O)OC)n3c(c(c4ccccc43)CCN(C(=O)c3cncc(Cl)c3)CCC1)[C@@H]2c1ccc(O)cc1` [Compound 32, methyl (11S,19S)-15-(5-chloropyridine-3-carbonyl)-11-ethyl-19-(4-hydroxyphenyl)-8,15-diazatetracyclo[9.6.2.0^2,7.0^8,18]nonadeca-1(18),2(7),3,5,9-pentaene-9-carboxylate], the EC50 in series [1] was 2220 ± 340 nM; in series [3] it was above 25 µM; in series [5], 490 ± 100 nM. Besides, in series [3], the “selectivity index (SI)” value was above 51.

`CC[C@@]12C=C(C(=O)OC)n3c(c(c4ccccc43)CCN(C(=O)c3cncc(Br)c3)CCC1)[C@@H]2c1ccc(O)cc1` [Compound 33, methyl (11S,19S)-15-(5-bromopyridine-3-carbonyl)-11-ethyl-19-(4-hydroxyphenyl)-8,15-diazatetracyclo[9.6.2.0^2,7.0^8,18]nonadeca-1(18),2(7),3,5,9-pentaene-9-carboxylate]: the half-maximal effective concentration (EC50) in series [1] is 1700 ± 320 nM; in series [3], above 25 µM; in series [5], 650 ± 9 nM. Further, the “selectivity index (SI)” value in series [3] is listed as above 38.

In the case of `C[C@H]1[C@@H](O)O[C@@H]2O[C@@]3(C)CC[C@H]4[C@H](C)CC[C@@H]1[C@@]24OO3` [Dihydroartemisinin (DHA), Dihydroartemisinin, reference compound], in series [4], the EC50 stood at 50 nM.

For the compound `O=C1C(O)=C([C@H]2CC[C@H](c3ccc(Cl)cc3)CC2)C(=O)c2ccccc21` [atovaquone, reference compound], the EC50 in series [4] was found to be 6.6 nM.
